Series [1] has as its target T1, Peroxisome proliferator-activated receptor gamma (Homo sapiens) (UniProt P37231).
T1 sequence (whole entry): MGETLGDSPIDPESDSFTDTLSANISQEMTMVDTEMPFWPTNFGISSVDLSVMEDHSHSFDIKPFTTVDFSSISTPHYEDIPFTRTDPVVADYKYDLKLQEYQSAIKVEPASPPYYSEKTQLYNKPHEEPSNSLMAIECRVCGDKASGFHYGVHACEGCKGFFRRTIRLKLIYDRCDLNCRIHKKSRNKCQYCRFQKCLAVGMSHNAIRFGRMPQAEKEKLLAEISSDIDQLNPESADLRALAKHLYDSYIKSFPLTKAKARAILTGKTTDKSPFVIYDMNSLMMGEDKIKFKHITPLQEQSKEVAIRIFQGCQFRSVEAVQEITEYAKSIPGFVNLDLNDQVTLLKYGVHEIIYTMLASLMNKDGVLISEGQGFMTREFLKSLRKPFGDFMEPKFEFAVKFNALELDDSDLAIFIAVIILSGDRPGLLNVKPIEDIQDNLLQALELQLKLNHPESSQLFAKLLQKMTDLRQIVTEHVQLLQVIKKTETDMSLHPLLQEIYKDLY
In words: Transactivation of PPARgamma in human HepG2 cells assessed as FAM3A mRNA expression at 10 uM after 8 to 16 hrs by SYBR green based qRT-PCR analysis relative to DMSO control. The series is classed as cell-based. The gist of the method:
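HepG2 cells treated 8 or 16 h with compound or 0.1% DMSO, washed in cold PBS, RNA extracted; SYBR Green qRT-PCR in duplicate, ≥4 independent experiments (n = 3 for CD36/FAM3A). ΔΔCt method with GAPDH reference; expression as % of vehicle (100%). Pioglitazone 1 μM used as positive control for the PPARγ genes.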
(Quantitative PCR measures a nucleic acid by following its amplification.)

Series [2] addresses T2, Bile acid receptor (Homo sapiens) (UniProt Q96RI1).
T2 sequence (whole entry): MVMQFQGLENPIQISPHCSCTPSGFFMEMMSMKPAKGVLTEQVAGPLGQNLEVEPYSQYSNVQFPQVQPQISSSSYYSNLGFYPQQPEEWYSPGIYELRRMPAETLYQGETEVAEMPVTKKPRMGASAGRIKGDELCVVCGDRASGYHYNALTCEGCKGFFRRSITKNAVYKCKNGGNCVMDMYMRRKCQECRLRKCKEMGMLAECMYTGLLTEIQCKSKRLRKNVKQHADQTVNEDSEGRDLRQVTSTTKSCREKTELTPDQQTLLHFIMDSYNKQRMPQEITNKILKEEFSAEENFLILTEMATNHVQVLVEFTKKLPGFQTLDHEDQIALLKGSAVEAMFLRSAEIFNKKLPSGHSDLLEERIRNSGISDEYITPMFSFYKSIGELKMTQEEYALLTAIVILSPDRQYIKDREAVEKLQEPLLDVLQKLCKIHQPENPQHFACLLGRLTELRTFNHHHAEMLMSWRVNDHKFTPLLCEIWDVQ
In words: Transactivation of FXR in human HepG2 cells assessed as SHP mRNA expression at 1 uM after 8 to 16 hrs by SYBR green based qRT-PCR analysis relative to DMSO control. In kind it is cell-based. Summed up: (§1)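 HepG2 cells incubated with test compound (0.1 and 1 μM) or 0.1% DMSO for 8 or 16 h, washed in cold PBS, RNA extracted; target mRNA by SYBR Green qRT-PCR, duplicate samples, ≥4 independent experiments; comparative ΔΔCt with GAPDH reference, vehicle set as 100%.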

Series [3] concerns the target Oxysterols receptor LXR-alpha (Homo sapiens) (UniProt Q13133). The experiment in a line: Transactivation of human GAL4-fused LXRalpha ligand binding domain expressed in […] cells at 10 uM after 12 to 14 hrs by dual-glo luciferase reporter gene assay. The series is classed as cell-based. The gist of the method:
(§2)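 HEK293T cells in DMEM/10% FCS, Opti-MEM before Lipofectamine LTX transfection with pFR-Luc reporter, pRL-SV40 and pFA-CMV GAL4–LBD plasmid. 5 h later compound in 0.1% DMSO, Opti-MEM, overnight (12−14 h). Dual luciferase; firefly/renilla ×1000 = RLU, fold over DMSO control; triplicates, ≥3 independent repeats.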
(In general: In a reporter assay the amount or activity of a reporter protein is the signal.)

The target in series [4] is Oxysterols receptor LXR-beta (Homo sapiens) (UniProt P55055). The experiment in a line: Transactivation of human GAL4-fused LXRbeta ligand binding domain expressed in […] cells at 10 uM after 12 to 14 hrs by dual-glo luciferase reporter gene assay. In kind it is cell-based. Summed up:
as §2

Series [5] concerns the target T2, Bile acid receptor (Homo sapiens). The experiment in a line: Transactivation of human FXR expressed in human HeLa cells co-expressing BSEP at 50 uM after 24 hrs by dual-glo luciferase reporter gene assay relative to GW4064. In kind it is cell-based. The gist of the method:
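HeLa cells in DMEM/10% FCS at 37 °C, 5% CO2; switched to 0.5% charcoal-stripped FCS before calcium phosphate co-transfection with pcDNA3-hFXR, pSG5-hRXR, BSEP promoter–firefly luciferase reporter and pRL-SV40 renilla. Compound in 0.1% DMSO, phenol red-free medium, 24 h.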

In the next series the test system is HepG2. The experiment in a line: Cytotoxicity against human HepG2 cells up to 100 uM after 48 hrs by WST1 assay. The following applies: hepg2, 48 h. In kind it is cell-based. (Formazan colour is commonly taken as a measure of viable cells.)
For series [6], the target named is G-protein coupled bile acid receptor 1 (Homo sapiens) (UniProt Q8TDU6). The experiment in a line: Agonist activity at TGR5 (unknown origin) at 10 uM.
In series [7] the target is T2, Bile acid receptor (Homo sapiens). In words: Transactivation of FXR in human HepG2 cells assessed as SREBP1c mRNA expression at 1 uM after 8 to 16 hrs by SYBR green based qRT-PCR analysis relative to DMSO control. In kind it is cell-based. The gist of the method:
as §1

Series [8] deals with Retinoic acid receptor RXR-alpha (Homo sapiens) (UniProt P19793). In words: Transactivation of human GAL4-fused RXRalpha ligand binding domain expressed in […] cells at 10 uM after 12 to 14 hrs by dual-glo luciferase reporter gene assay. In kind it is cell-based. Summed up: as §2
The subject of a further series is Liver. The experiment in a line: Drug metabolism in Sprague-Dawley rat liver microsomes assessed as N-(4-Amino-2-chlorobenzyl)-4-(tert-butyl)benzamide formation at 10 uM preincubated with NADPH regenerating system for 5 mins followed by addition of liver microsomes by LC-MS/MS method. In kind it is ADME, microsome.
The target in a further series is T3, Bile acid receptor (Homo sapiens, UniProt Q96RI1).
T3 sequence (Q96RI1 whole entry): T2 sequence (whole entry)
In words: Transactivation of FXR in human HepG2 cells assessed as CYP7A1 mRNA expression at 0.1 uM after 8 to 16 hrs by SYBR green based qRT-PCR analysis relative to DMSO control. In kind it is ADME, cell-based. Summed up:
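HepG2 cells incubated with compound (0.1 or 1 μM) or 0.1% DMSO for 8 or 16 h, washed with cold PBS, RNA extracted. Quantified by SYBR Green real-time PCR, duplicate samples, at least four independent experiments. ΔΔCt method with GAPDH as reference gene. Expressed as % of vehicle (set to 100%), mean ± SEM.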

Series [9] deals with T2, Bile acid receptor (Homo sapiens). In words: Transactivation of FXR in human HepG2 cells assessed as BSEP mRNA expression at 1 uM after 8 to 16 hrs by SYBR green based qRT-PCR analysis relative to DMSO control. In kind it is cell-based. Summed up: as §1

Activity calls are given as the source filed them. No cut-off for these calls is given here.

Oxysterols receptor LXR-beta (Homo sapiens), sequence (P55055 whole entry, the tested form may be a part): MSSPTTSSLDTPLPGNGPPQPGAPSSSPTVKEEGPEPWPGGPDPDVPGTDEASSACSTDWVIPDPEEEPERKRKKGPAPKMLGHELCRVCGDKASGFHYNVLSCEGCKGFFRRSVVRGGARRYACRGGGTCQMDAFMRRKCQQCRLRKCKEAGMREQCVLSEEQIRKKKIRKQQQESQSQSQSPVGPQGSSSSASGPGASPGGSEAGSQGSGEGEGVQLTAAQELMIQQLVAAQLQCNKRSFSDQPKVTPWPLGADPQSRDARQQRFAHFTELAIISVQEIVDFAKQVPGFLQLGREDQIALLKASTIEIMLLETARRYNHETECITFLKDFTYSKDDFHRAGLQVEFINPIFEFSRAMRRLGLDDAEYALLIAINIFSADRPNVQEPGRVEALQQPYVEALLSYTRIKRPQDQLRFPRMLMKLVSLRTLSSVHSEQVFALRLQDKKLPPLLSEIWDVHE
G-protein coupled bile acid receptor 1 (Homo sapiens), sequence (Q8TDU6 whole entry): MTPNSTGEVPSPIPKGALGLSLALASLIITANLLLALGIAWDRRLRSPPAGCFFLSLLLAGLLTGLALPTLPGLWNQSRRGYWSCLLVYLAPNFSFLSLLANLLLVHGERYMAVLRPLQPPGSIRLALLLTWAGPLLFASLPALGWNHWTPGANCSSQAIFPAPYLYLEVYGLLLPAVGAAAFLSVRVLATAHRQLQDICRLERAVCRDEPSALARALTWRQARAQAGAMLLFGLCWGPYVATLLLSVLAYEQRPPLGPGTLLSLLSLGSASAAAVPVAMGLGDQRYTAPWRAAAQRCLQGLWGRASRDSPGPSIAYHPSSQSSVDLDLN
Retinoic acid receptor RXR-alpha (Homo sapiens), sequence (P19793 whole entry, the tested form may be a part): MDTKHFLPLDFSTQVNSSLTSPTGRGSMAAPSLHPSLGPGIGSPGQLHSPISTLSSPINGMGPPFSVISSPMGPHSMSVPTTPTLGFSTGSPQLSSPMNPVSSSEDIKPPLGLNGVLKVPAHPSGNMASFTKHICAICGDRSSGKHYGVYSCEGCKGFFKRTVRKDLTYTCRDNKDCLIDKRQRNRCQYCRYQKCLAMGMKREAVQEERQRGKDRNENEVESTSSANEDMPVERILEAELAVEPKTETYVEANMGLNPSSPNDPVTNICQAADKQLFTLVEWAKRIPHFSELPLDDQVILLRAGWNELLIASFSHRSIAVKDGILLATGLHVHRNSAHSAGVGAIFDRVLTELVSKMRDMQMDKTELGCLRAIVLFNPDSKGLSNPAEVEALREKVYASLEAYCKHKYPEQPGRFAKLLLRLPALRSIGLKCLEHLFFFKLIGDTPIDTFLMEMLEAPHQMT
Oxysterols receptor LXR-alpha (Homo sapiens), sequence (Q13133 whole entry, the tested form may be a part): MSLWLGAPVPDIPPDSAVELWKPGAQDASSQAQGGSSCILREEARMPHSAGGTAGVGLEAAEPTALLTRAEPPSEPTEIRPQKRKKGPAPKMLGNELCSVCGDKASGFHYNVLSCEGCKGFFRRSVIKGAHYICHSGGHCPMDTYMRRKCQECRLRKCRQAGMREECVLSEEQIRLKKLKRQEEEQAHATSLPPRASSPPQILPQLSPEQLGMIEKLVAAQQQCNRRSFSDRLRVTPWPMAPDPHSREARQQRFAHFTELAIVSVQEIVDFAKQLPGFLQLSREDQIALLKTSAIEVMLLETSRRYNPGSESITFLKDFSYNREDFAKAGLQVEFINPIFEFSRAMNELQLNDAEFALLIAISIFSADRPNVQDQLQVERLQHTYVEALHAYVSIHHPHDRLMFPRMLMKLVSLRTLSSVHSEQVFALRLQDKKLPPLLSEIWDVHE

With `CC(C)(C)c1ccc(C(=O)NCc2ccc(NS(C)(=O)=O)cc2Cl)cc1`, the Activity in series [1] is 142%; in [2], 317%; in the series with HepG2, “Non-Toxic”; in [7] it was 36%; at Bile acid receptor, 50%; in [9] it was 222%. Moreover, the result in [3], in series [4], in [6] and in [8] was inactive. Besides, the Emax in series [5] was 35%. For the same compound, in the series on Liver, the Drug metabolism result was “Metabolite_Detected”.

The Emax is the maximal effect, on the per cent scale that the assay sets.

The record behind these values is ChEMBL document CHEMBL4017509, “A Dual Modulator of Farnesoid X Receptor and Soluble Epoxide Hydrolase To Counter Nonalcoholic Steatohepatitis” (J Med Chem, 2017).
